This note sets out measurements from PubChem BioAssay.

A short description of assay [1]: S. cerevisiae growth inhibition in permissive medium (OD615), pilot counter-assay for S. cerevisiae lifespan shortening project, permissive growth control (AID 705;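 active means growth inhibition above 25% in both replicates, a cutoff set 3 SD above the mean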). The note with it: OD615, 24 h, at 10 µM, stronger effect = higher value. Put shortly:
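assay system = Saccharomyces cerevisiae strain carrying genetically modified DeaD replicative-lifespan system | medium = SC raffinose/galactose permissive medium | dosing = 10 µM single dose, 0.25% DMSO | schedule = 24 h compound exposure at 30 °C after 4 h pre-growth | measured by = OD at 615 nm | read-out basis = growth inhibition from lowered OD615 after 24 h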

A short description of assay [2]: S. cerevisiae growth inhibition in restrictive medium, OD615, pilot screen, restrictive growth control, yeast lifespan reduction project (AID 706;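 active means growth inhibition above a set limit, 3 SD over mean compound inhibition, in both replicates, cut at about 43% in these data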;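 further: modified DeaD lifespan yeast strain shifted to restrictive glucose medium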). The note with it: OD615, 48 h, at 10 µM, stronger effect = higher value. A digest of the protocol:
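Buffer or medium: CSMM-D glucose medium. Material: genetically modified Saccharomyces cerevisiae, DeaD replicative lifespan assay strain. Times: 48 h compound exposure at 30 °C. Measured by: optical density at 615 nm.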

Assay [3] in a line: doxorubicin toxicity protection in MRP-1 cells – H69AR cells, CellTiter-Glo, duplicate, MRP-1 activator project, pilot screen (AID 807;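 active means viability increase at or above a cutoff of the median across tested compounds plus 3 SD, cut at about 8.5% in these data, passing the limit was not always enough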;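 further: compound pretreatment 18-22 h then 72 h combined with doxorubicin; 0% = doxorubicin alone and 100% = vehicle without doxorubicin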). The note with it: H69AR viability with doxorubicin, CellTiter-Glo luminescence; at 10 µM; stronger effect = higher value. On the technique in general: ATP-based viability assays read luminescence as a measure of living cells.
Assay [4] can be described thus: viability of HCT116 without oncogenic beta-catenin – human colon tumor cells, pilot screen (AID 823).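 Further: 0% = wells killed by 20 µM Hyamine and 100% = untreated DMSO cell wells.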 The following applies: HCT116 beta-catenin knockout viability, CellTiter-Glo, 60 h; at 10 µM; stronger effect = lower value.
The nature of assay [5]: RAM pathway blockade in budding yeast – dse1pr::URA3 reporter, 5-FOA selection, pilot screen (AID 869;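 active means inhibition over a set limit, the all-compound mean plus 3 SD, in both replicate runs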;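 further: 0% = DMSO wells with no growth and 100% = 10 µM 1-NA-PP1 with full growth; RAM network block rescues cells from 5-FOA so hits raise OD615 growth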). The note with it: S. cerevisiae dse1pr::URA3 5-FOA growth, OD615, 2 d; at 10 µM; stronger effect = higher value; strain carries analog-sensitive mutant Cbk1 kinase.
Assay [6] can be described thus: RAM signaling pathway blockade in yeast – S. cerevisiae, Pdr1DBD-CYC8 efflux-inhibited sensitized strain, primary screen (AID 1298;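 active means RAM network inhibition above 8.4% in each of two replicates, 3 SD over the compound average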;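 further: 0% = DMSO untreated cells without growth and 100% = 10 µM 1-NA-PP1 full growth; higher means more yeast growth rescued from 5-FOA killing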). The following applies: S. cerevisiae cbk1-as DSE1-URA3 strain, 5-FOA growth OD615, 2 d; at 50 µM; stronger effect = higher value.

As usually defined, the viability is a read-out of living cells in per cent, often relative to untreated cells. In general, inhibition refers to the change of the read-out against control, counted positive when it falls.

A number with no mark means an inactive call. Results filed as inconclusive are left out. Active and inactive are the calls of the source.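 How the source made its calls, unless noted: active means cell viability at or below a set limit in both duplicate runs, the limit being the all-compound median minus 4 SD (cut at about 23% in these data, passing the limit was not always enough); inconclusive means no clear call, values can overlap the other calls; inactive means the rest.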

With `CCCCNC(=O)C1C2C=CC3(CN(Cc4ccc(C)cc4)C(=O)C13)O2` (stereo not given), the growth inhibition in assay [1] was 2.61%; in assay [2] it was -16.4%. In addition, the viability increase in assay [3] is -2.02%. Further, the viability in assay [4] is 95.1%. Further, the inhibition in assay [5] was 0.08%. The RAM network inhibition in assay [6] is 0.67%.
For the molecule `Cc1ccc(C(=O)c2cn[nH]c2-c2cc(Cl)ccc2O)cc1`, the growth inhibition in assay [1] is 7.61%; in assay [2], 1.2%. The viability increase in assay [3] is -0.14%. In addition, in assay [4], the viability is 95.7%. The inhibition in assay [5] is 1.08%. The RAM network inhibition in assay [6] was -1.14%.
Regarding `COc1cc2c(cc1OC)C(C(=O)Nc1cccc(C)n1)C(c1cccnc1)N(C)C2=O` (stereo not given), the growth inhibition in assay [1] is 8.34%; in assay [2], -5.33%. In addition, the viability increase in assay [3] is -3.94%. In assay [4], the viability was 91.7%. Moreover, the inhibition in assay [5] was 0.58%. For the same molecule, the RAM network inhibition in assay [6] is 6.27%.
Regarding `COC(=O)c1cn(NC(=O)C2CCCCC2)c(=O)c2ccccc12`, the growth inhibition in assay [1] was 13.2%; in assay [2], 6.18%. In assay [3], the viability increase is -1.25%. The viability in assay [4] was 94.3%. In assay [5], the inhibition is -0.16%. Moreover, the RAM network inhibition in assay [6] is 5.38%.
With `Cn1c(Cn2c(=O)sc3ccccc32)nnc1SCc1ccc(F)cc1`, the growth inhibition is -7.12% in assay [1] and -5.41% in assay [2]. Further, the viability increase in assay [3] was -4.85%. In assay [4], the viability was 23.7% (active). In assay [5], the inhibition was 2.8%. Moreover, the RAM network inhibition in assay [6] was 16.2% (active).
As to `CCOC(=O)N1CCC(NC(=O)C(NC(=O)C2CCCCC2)C(C)C)CC1` (stereo not given), the growth inhibition in assay [1] was -6.95%; in assay [2], -2.83%. The viability increase in assay [3] is -1.25%. Also, the viability in assay [4] was 93%. Moreover, the inhibition in assay [5] is 2%. Moreover, the RAM network inhibition in assay [6] is 6.39%.
Take `CCOc1ccc(-n2c(SCC(=O)Nc3ccc4c(c3)OCCO4)nc3c(c2=O)SCC3)cc1`: the growth inhibition in assay [1] was -12.9%; in assay [2], -5.05%. Also, the viability increase in assay [3] was -2.09%. The viability in assay [4] was 84.1%. Further, the inhibition in assay [5] was 3.17%. The RAM network inhibition in assay [6] was 9.35%.
For the molecule `CC(=O)Nc1ccc(S(=O)(=O)N2CCC(c3nc4ccc(C)cc4[nH]3)CC2)cc1`, the growth inhibition is -24.1% in assay [1] and 2.08% in assay [2]. Besides, the viability increase in assay [3] is -3.15%. Moreover, in assay [4], the viability was 51.2%. In addition, in assay [5], the inhibition is 1.47%. Also, in assay [6], the RAM network inhibition is 9.15%.
Turning to `CCC(=O)N1CCc2cc(Br)cc(S(=O)(=O)CCC(=O)NCc3ccco3)c21`, the values for the growth inhibition in assay [1] and in assay [2] were -26.8% and 0.16%, respectively. In addition, the viability increase in assay [3] was -4.1%. The viability in assay [4] was 94.9%. The inhibition in assay [5] was 2.91%. Also, the RAM network inhibition in assay [6] was 4.36%.
For the molecule `CCOC(=O)C1=CSC2=NS(=O)(=O)CCN12`, the growth inhibition in assay [1] is 3.57%; in assay [2], -2.12%. Also, in assay [3], the viability increase is -2.36%. The viability in assay [4] was 97.7%. Besides, the inhibition in assay [5] is 2.31%. The RAM network inhibition in assay [6] was -0.32%.
For `Cc1c(Cl)cccc1NC(=O)CCN1CCCC(C)C1` (stereo not given), the growth inhibition is -12.9% in assay [1] and 3.83% in assay [2]. The viability increase in assay [3] was -3.58%. For the same molecule, in assay [4], the viability is 94.7%. For the same molecule, in assay [5], the inhibition is 2.28%. Also, the RAM network inhibition in assay [6] was 3.43%.
For `CN(C)CCCNC(=O)CC(c1ccc(F)cc1)c1ccco1` (stereo not given), the growth inhibition in assay [1] is -28.8%; in assay [2], 0.42%. The viability increase in assay [3] is -2.97%. Also, the viability in assay [4] is 77.9%. Moreover, in assay [5], the inhibition is 0.69%. Besides, in assay [6], the RAM network inhibition was 5.45%.
Regarding `CCn1nc(CC(=O)Nc2ccc(-n3cnnn3)c(C)c2)c2ccccc2c1=O`, the growth inhibition in assay [1] is -14.8%; in assay [2], -10.9%. The viability increase in assay [3] is -4.37%. The viability in assay [4] is 90.3%. For the same molecule, the inhibition in assay [5] is 0.6%. In addition, the RAM network inhibition in assay [6] was 5.97%.
For `CCOc1ccc(NC(=O)CSc2nnc(-c3ccccc3)n2N)cc1`, the growth inhibition in assay [1] is -8.33%; in assay [2], -0.575%. Moreover, in assay [3], the viability increase is -6.71%. For the same molecule, in assay [4], the viability was 93.8%. For the same molecule, the inhibition in assay [5] is 0.495%. The RAM network inhibition in assay [6] is 2.18%.
With `CCOc1cc(CNC(=O)CN2C(=O)c3ccccc3S2(=O)=O)ccc1OC`, the growth inhibition was -22.6% in assay [1] and -10.7% in assay [2]. Moreover, the viability increase in assay [3] is -0.6%. Besides, in assay [4], the viability was 98.1%. In assay [5], the inhibition is 1.69%. Moreover, the RAM network inhibition in assay [6] is 0.32%.
Regarding `O=C(Nc1ccc(Cl)cc1)c1ccncc1`, the figures for the growth inhibition in assay [1] and in assay [2] were -11.5% and -3.32%, respectively. Further, the viability increase in assay [3] is 0.18%. The viability in assay [4] was 106%. Further, the inhibition in assay [5] is 1.14%. Also, the RAM network inhibition in assay [6] was 6.15%.
`COC(=O)c1ccc(NCC(=O)c2ccccc2)cc1`: the growth inhibition is -7.25% in assay [1] and -4.05% in assay [2]. The viability increase in assay [3] is -4.87%. Also, the viability in assay [4] was 99.3%. Moreover, in assay [5], the inhibition is 1.83%. For the same molecule, in assay [6], the RAM network inhibition was 3.96%.
Take `COc1ccccc1N1CCN(CC(=O)Nc2cc(C)nn2-c2nc(C)cc(C)n2)CC1`: the growth inhibition is -5.77% in assay [1] and -18.8% in assay [2]. Also, the viability increase in assay [3] is -7.06%. Also, the viability in assay [4] is 19.6% (active). For the same molecule, the inhibition in assay [5] was 1.77%. Besides, the RAM network inhibition in assay [6] is 6.51%.
As to `CC(C)n1c(CNC(=O)c2ccccc2)nc2ccccc21`, the growth inhibition is -18.1% in assay [1] and 9.14% in assay [2]. For the same molecule, the viability increase in assay [3] is -3.11%. For the same molecule, the viability in assay [4] is 100%. Moreover, the inhibition in assay [5] was 2.63%. Also, the RAM network inhibition in assay [6] was 1.5%.
On to `NCCOc1ccccc1-c1ccccc1`, for which the growth inhibition in assay [1] was -17.6%; in assay [2], -14.4%. For the same molecule, the viability increase in assay [3] was -3%. For the same molecule, the viability in assay [4] was 87.2%. Besides, in assay [5], the inhibition is 2.3%. In assay [6], the RAM network inhibition was 2.4%.
